Activity calls are given as the source filed them. No cut-off for these calls is given here.

For orientation: logP means the decadic logarithm of the partition coefficient of the neutral form, usually between octanol and water.

Data set [1] deals with Coxsackievirus A24. The data set can be described thus: Inhibition of Coxsackievirus A24 RNA polymerase 3D-POL assessed as reduction in uridylylated VPg level at 25 uM after 60 mins by SDS-PAGE analysis. The method in brief: (§1)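 Purified CVA24 3Dpol (1–2 µg) incubated at 30°C with 1 µg synthetic VPg, 0.5 µg polyA template, 10 µM UTP plus α-32P-UTP, and 0.5 mM Mn(II) acetate in 50 mM HEPES pH 7.5, 8% glycerol. Compounds were diluted from DMSO stocks in that buffer first. Reactions were stopped on ice, run on 16% urea Tris-Tricine SDS-PAGE, and VPgpU and VPgpolyU were phosphorimaged relative to DMSO or buffer controls.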

The test system of data set [2] is Coxsackievirus A24. The data set can be described thus: Inhibition of Coxsackievirus A24 RNA polymerase 3D-POL assessed as reduction in VPgpolyU level at 25 uM after 60 mins by SDS-PAGE analysis. The gist of the method:
as §1

Data set [3] is described as follows: Lipophilicity, log P of the compound. The class given is physicochemical. The note with it: octanol/water.
Data set [4] concerns Dengue virus. Kind of data set: Inhibition of Dengue virus RNA polymerase NS5 assessed as reduction in polyU formation at 20 uM by SDS-PAGE analysis.
Data set [5] has as its system Coxsackievirus A24. The data set can be described thus: Inhibition of Coxsackievirus A24 RNA polymerase 3D-POL assessed as reduction in VPgpolyU level at 20 uM by SDS-PAGE analysis. The method in brief:
as §1

Data set [6] has as its system Coxsackievirus A24. Kind of data set: Inhibition of Coxsackievirus A24 RNA polymerase 3D-POL assessed as reduction in uridylylated VPg level at 20 uM by SDS-PAGE analysis. The method in brief:
as §1

Data set [7] relates to Dengue virus. The data set can be described thus: Inhibition of Dengue virus RNA polymerase NS5 assessed as reduction in polyU formation at 10 uM by SDS-PAGE analysis.
Data set [8] has as its system Coxsackievirus A24. The data set can be described thus: Inhibition of Coxsackievirus A24 RNA polymerase 3D-POL assessed as reduction in VPgpolyU level at 10 uM by SDS-PAGE analysis. The method in brief: as §1
The test system of data set [9] is Coxsackievirus A24. Kind of data set: Inhibition of Coxsackievirus A24 RNA polymerase 3D-POL assessed as reduction in uridylylated VPg level at 10 uM by SDS-PAGE analysis. The gist of the method: as §1

Regarding `C/C(=N/Nc1nnc(-c2ccccc2)c(-c2ccccc2)n1)c1ccco1`, the inhibition entry in data set [1] and in data set [2] was “inactive” in each case. Besides, the logP in data set [3] was 4.36.

In the case of `O=S(=O)(NC1CCCc2ccccc21)c1cccc2nonc12` (configuration not stated), the inhibition entry in data set [1] and in data set [2] was “inactive” throughout. In [3], the lipophilicity (logP) came to 3.28.

Consider `O=C1c2ccccc2S(=O)(=O)N1C[C@@H]1CC(c2ccccc2Cl)=NO1`, for which the inhibition result in data set [1] and in data set [2] was “inactive” each time. In data set [3], this compound displayed a log partition coefficient (logP) of 2.71.

Consider `N#Cc1ccc(S(=O)(=O)N2CCNC(=O)[C@H]2CC(=O)Nc2cc(Cl)ccc2Cl)cc1`, for which the inhibition entry in [1] and in [2] was “inactive” throughout. In [3], this compound yielded a logP of 3.54.

As to `O=C(Nc1ccc2oc3ncccc3c(=O)c2c1)c1ccc([N+](=O)[O-])cc1`, the inhibition entry in data set [1] and in data set [2] was “inactive” in each case. For the same compound, the logP in [3] came to 3.5.

Consider `Cc1noc(C)c1-c1nc(CN2C(=O)c3ccccc3S2(=O)=O)no1`, for which the inhibition entry in data set [1] and in data set [2] was “inactive” in each case. Besides, in data set [3], the lipophilicity (logP) was 0.51.

`O=C1c2ccccc2S(=O)(=O)N1CCS(=O)(=O)c1ccc(Cl)cc1Cl`: the inhibition result in data set [1] and in data set [2] was “inactive” each time. In addition, the lipophilicity (logP) in [3] was 2.69.

With `COC(=O)c1cc(=O)c2cc(NC(=O)c3ccc(OC(F)(F)F)cc3)ccc2[nH]1`, the inhibition result in data set [1] and in [2] was “inactive” in each case. The compound also returned a logP in data set [3] of 2.78.

For `COc1ccc(-c2nc3cc4c(cc3o2)Oc2ccccc2N4)cc1`, the inhibition entry in data set [1] and in data set [2] was “inactive” each time. Moreover, the log partition coefficient (logP) in data set [3] was found to be 5.09.

For `O=C(NCc1nc2ccccc2s1)c1cc(F)cc2c1OCOC2`, the inhibition entry in data set [1] and in [2] was “inactive” each time. The same compound had a log partition coefficient (logP) in data set [3] of 3.12.

In [3], `C[C@@H](CS(=O)(=O)Nc1ccc2c(c1)oc(=O)n2C)c1ccccc1` registered a logP of 3.06.

In the case of `CCN(c1ccccc1)S(=O)(=O)c1ccc2[nH]c(=O)oc2c1`, the inhibition result in data set [4] was “inactive”. The compound also yielded a logP in [3] of 3. Besides, the inhibition entry in data set [5] and in data set [6] was “Active” throughout.

For `O=C(Nc1ccc(OC(F)(F)F)cc1)N1CCN(c2ncccn2)CC1`, the inhibition entry in [1] and in data set [2] was “inactive” each time. Also, in data set [3], the logP was 2.96.

As for `Cn1c(=O)oc2cc(S(=O)(=O)Nc3ccccc3NC(=O)c3ccc(C(C)(C)C)cc3)ccc21`, the inhibition entry in data set [4] is “inactive”. For the same compound, in data set [3], the lipophilicity (logP) amounted to 4.54.

Take `O=C1/C(=C/c2ccc3c(c2)OCO3)CCC/C1=C\c1ccc2c(c1)OCO2`: the inhibition entry in data set [1] and in [2] was “inactive” in each case. Moreover, the log partition coefficient (logP) in [3] was found to be 4.75.

On to `CC1=C(C(=O)N[n+]2cnc3cccc(F)c3c2N)Sc2ccccc2N1`, for which the inhibition entry in data set [1] and in data set [2] was “inactive” each time. Further, in [3], the logP was -0.39.

As to `c1ccc2c(c1)c1ccccc1c1nn3nnnc3nc21`, the inhibition entry in data set [1] and in data set [2] was “inactive” in each case. The compound also came in with a logP in [3] of 3.16.

With `O=C(NNc1cc(C(F)(F)F)nc2ccccc12)Nc1cccc(Cl)c1`, the inhibition entry in data set [1] and in data set [2] was “inactive” each time. The same compound had a logP in [3] of 5.14.

As to `O=S(=O)(c1ccccc1)N1CCN(C2c3ccccc3-c3ccccc32)CC1`, the inhibition entry in [1] and in data set [2] was “inactive” each time. The compound further displayed a logP in [3] of 4.26.

As for `O=C(Nc1ccccc1)Nc1ccc(Oc2cccc(C(F)(F)F)c2)nc1`, the inhibition entry in [1] and in data set [2] was “inactive” in each case. In addition, the logP in data set [3] amounted to 5.04.

Consider `O=S(=O)(NCc1cc(F)cc2c1OCOC2)c1cccc2nonc12`, for which the inhibition entry in [1] and in [2] was “inactive” each time. In addition, in data set [3], the logP turned out to be 2.2.

Take `COC(=O)Nc1nc2cc(-c3nnc(O)c4ccccc34)ccc2[nH]1`: the inhibition result in [1] and in data set [2] was “inactive” each time. Also, the logP in data set [3] was 2.53.

On to `Cc1c(S(=O)(=O)N2CCN(C3c4ccccc4-c4ccccc43)CC2)cnn1-c1ccccc1`, for which the inhibition result in data set [1] and in data set [2] was “inactive” throughout. Also, the logP in [3] stood at 4.13.

Take `Cn1c(=O)oc2cc(S(=O)(=O)Nc3ccccc3Oc3ccccc3Cl)ccc21`: the log partition coefficient (logP) in [3] was 4.32.

`Cn1c(=O)oc2cc(S(=O)(=O)Nc3ccccc3Sc3ccccc3)ccc21` showed a log partition coefficient (logP) in data set [3] of 3.91.

Turning to `O=c1[nH]c2ccc(S(=O)(=O)Nc3cccc(F)c3)cc2o1`, the inhibition entry in data set [7] was “inactive”. For the same compound, the logP in data set [3] came to 2.06. For the same compound, the inhibition result in data set [8] and in data set [9] was “Active” throughout.

Consider `CC(C)COc1ccc(NS(=O)(=O)c2ccc3c(c2)oc(=O)n3C)cc1Cl`, for which the log partition coefficient (logP) in [3] worked out at 3.77.

As for `N#Cc1ccc(N2CCN(S(=O)(=O)c3cccc4nonc34)CC2)cc1`, the inhibition entry in data set [1] and in data set [2] was “inactive” throughout. Further, the lipophilicity (logP) in [3] was determined as 2.51.

In turn, `CCOc1ccc(Oc2ccc(NS(=O)(=O)c3ccc4c(c3)oc(=O)n4C)cc2)cc1` displayed a lipophilicity (logP) in data set [3] of 4.17.

`Cn1c(=O)oc2cc(S(=O)(=O)N(CCC(N)=O)c3ccccc3)ccc21` displayed a logP in data set [3] of 1.23.

For the compound `O=S(=O)(NNc1cnc2ccccc2n1)c1ccccc1C(F)(F)F`, the inhibition result in data set [1] and in data set [2] was “inactive” in each case. This compound registered a lipophilicity (logP) in data set [3] of 3.23.

Regarding `O=C(CSc1nc2ccccc2o1)N1c2ccccc2Sc2ccccc21`, the inhibition entry in data set [1] and in data set [2] was “inactive” throughout. The same compound registered a lipophilicity (logP) in data set [3] of 6.09.

For the compound `c1ccc2c(c1)Nc1nc3ccccc3nc1O2`, the inhibition result in data set [1] and in data set [2] was “inactive” each time. Also, the lipophilicity (logP) in data set [3] stood at 3.46.

On to `Cn1c(=O)oc2cc(S(=O)(=O)Nc3cccc4cccnc34)ccc21`, for which, in data set [3], the logP stood at 1.94.

In the case of `Cc1nc(-c2cnccn2)sc1C(=O)N1CCN(C2c3ccccc3-c3ccccc32)CC1`, the inhibition entry in [1] and in data set [2] was “inactive” throughout. The compound further came in with a logP in data set [3] of 3.86.

These data come from ChEMBL document CHEMBL3745661, “Allosteric inhibitors of Coxsackie virus A24 RNA polymerase” (Bioorg Med Chem, 2016).
